Experimental data as given in ChEMBL document CHEMBL5376022, “Design, synthesis and biological evaluation of novel pyrimidine derivatives as bone anabolic agents promoting osteogenesis via the BMP2/SMAD1 signaling pathway” (RSC Med Chem, 2024).
Active and inactive are the calls of the source. The calls are words filed in the database; no cut-off is given here.

Experiments:
Calvarial osteoblast [1] = assay: Induction of osteogenesis in BALB/c mouse calvarial osteoblast cells using PNPP as substrate assessed as increase in ALP activity at 0.001 to 10 nM measured after 48 hrs by spectrophotometry; assay type: functional, cell-based; conditions: Calvaria, dose 0.001-10 nM
Method in brief: (§1)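 Neonatal BALB/c calvarial osteoblasts, 2 × 10³ cells per well, adhered 24 h, then exposed to compounds (1 pM to 1 μM range) in osteoblast differentiation medium for 48 h. Cells frozen overnight at −80 or −20 °C, thawed at 37 °C to expose ectoenzyme; p-nitrophenyl phosphate added and ALP activity read at 405 nm. Untreated cells as control.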

Calvarial osteoblast [2] = assay: Cytotoxicity in BALB/c mouse calvarial osteoblast cells at 0.001 to 1000 nM incubated for 48 hrs by MTT assay; assay type: toxicity, cell-based, Calvaria; conditions: 1 µM, dose 0.001-1000 nM
Method in brief: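 Primary calvarial osteoblasts from 1–2 day old BALB/c pups (collagenase/dispase digests, α-MEM with 10% FBS) seeded at 2 × 10³ per well. MTT added for 4 h at 37 °C, formazan dissolved in DMSO, absorbance read at 570 nm.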

Calvarial osteoblast [3] = assay: Induction of cell proliferation of BALB/c mouse calvarial osteoblast cells at 0.001 nM incubated for 48 hrs by MTT assay relative to control; assay type: functional, Calvaria
Method in brief: (§2)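 Primary calvarial osteoblasts from 1–2-day-old neonatal BALB/c pups, released by dispase/collagenase digestion and grown in α-MEM with 10% FBS. Seeded at 2 × 10³ cells per well, treated after 24 h for 48 h in α-MEM with 5% FBS, 10 mM β-glycerophosphate and 50 μg mL⁻¹ ascorbic acid. MTT added for 4 h at 37 °C, formazan dissolved in DMSO, absorbance read at 570 nm versus untreated cells.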

Calvarial osteoblast [4] = assay: Induction of cell proliferation of BALB/c mouse calvarial osteoblast cells at 0.1 nM incubated for 48 hrs by MTT assay relative to control; assay type: functional, Calvaria; method in brief: as §2
[5] = Induction of osteogenesis in BALB/c mouse MSC cells assessed as increase in mineral nodule formation at 0.1 nM treated for 21 days with compound refreshment for every 48 hrs by Alizarin red S staining based analysis relative to control; assay type: functional; conditions: time 21 day
Method in brief: (§3)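 Bone marrow cells were flushed from the long bones of 6–8-week-old BALB/c mice and seeded at 2 × 10⁶ per well. Medium: 10% FBS, 100 nM dexamethasone, 50 μg mL⁻¹ ascorbic acid and 10 mM β-glycerophosphate. Compound and medium were renewed every 48 h for 21 days. Cells were fixed in 4% paraformaldehyde and stained with Alizarin red (pH 4.2). Stain was eluted with 10% cetylpyridinium chloride for 1 h and read at 595 nm versus control.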

[6] = Induction of osteogenesis in BALB/c mouse MSC cells assessed as increase in mineral nodule formation at 0.001 nM treated for 21 days with compound refreshment for every 48 hrs by Alizarin red S staining based analysis relative to control; assay type: functional; conditions: time 21 day; method in brief: as §3
Calvarial osteoblast [7] = assay: Induction of osteogenesis in BALB/c mouse calvarial osteoblast cells using PNPP as substrate assessed as increase in ALP activity at 0.1 to 10 nM measured after 48 hrs by spectrophotometry; assay type: functional, cell-based; conditions: Calvaria, dose 0.1-10 nM; method in brief: as §1
Calvarial osteoblast [8] = assay: Induction of osteogenesis in BALB/c mouse calvarial osteoblast cells using PNPP as substrate assessed as increase in ALP activity at 0.001 to 1000 nM measured after 48 hrs by spectrophotometry; assay type: functional, cell-based; conditions: Calvaria, dose 0.001-1000 nM; method in brief: as §1
Calvarial osteoblast [9] = assay: Induction of osteogenesis in BALB/c mouse calvarial osteoblast cells assessed as increase in RUNX mRNA level at 1 to 100 pM by qPCR analysis; assay type: functional, cell-based; conditions: Calvaria, dose 1-100 pM
Method in brief: (§4)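 BALB/c calvarial osteoblasts treated at 1 pM and 100 pM; RNA isolated, cDNA synthesized and RUNX2 and type 1 col transcripts measured by PCR.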

Calvarial osteoblast [10] = assay: Induction of osteogenesis in BALB/c mouse calvarial osteoblast cells assessed as increase in type-1 col mRNA level at 1 to 100 pM by qPCR analysis; assay type: functional, cell-based; conditions: Calvaria, dose 1-100 pM; method in brief: as §4
Calvarial osteoblast [11] = assay: Induction of osteogenesis in BALB/c mouse calvarial osteoblast cells assessed as increase in BMP2 level at 1 to 100 pM incubated for 48 hrs by Western blot analysis; assay type: functional, cell-based; conditions: Calvaria, dose 1-100 pM
Method in brief: (§5)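 Calvarial osteoblasts seeded at 10⁶ per well, treated after 24 h at 1 pM and 100 pM for 48 h. Lysed with protease and phosphatase inhibitors, protein by BCA; 30 μg resolved by SDS-PAGE, PVDF transfer, 5% BSA block. Primary antibodies to BMP2, SMAD1, phospho-SMAD1, RUNX2, type I col (1:1000) overnight at 4 °C; β-actin loading control; HRP chemiluminescence and densitometry.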

Calvarial osteoblast [12] = assay: Induction of osteogenesis in BALB/c mouse calvarial osteoblast cells assessed as increase in SMAD1 level at 1 to 100 pM incubated for 48 hrs by Western blot analysis; assay type: functional, cell-based; conditions: Calvaria, dose 1-100 pM; method in brief: as §5
Calvarial osteoblast [13] = assay: Induction of osteogenesis in BALB/c mouse calvarial osteoblast cells assessed as increase in phosphorylated SMAD1 level at 1 to 100 pM incubated for 48 hrs by Western blot analysis; assay type: functional, cell-based; conditions: Calvaria, dose 1-100 pM; method in brief: as §5
Calvarial osteoblast [14] = assay: Induction of osteogenesis in BALB/c mouse calvarial osteoblast cells assessed as increase in RUNX2 level at 1 to 100 pM incubated for 48 hrs by Western blot analysis; assay type: functional, cell-based; conditions: Calvaria, dose 1-100 pM; method in brief: as §5
Calvarial osteoblast [15] = assay: Induction of osteogenesis in BALB/c mouse calvarial osteoblast cells assessed as increase in type-1 col level at 1 to 100 pM incubated for 48 hrs by Western blot analysis; assay type: functional, cell-based; conditions: Calvaria, dose 1-100 pM; method in brief: as §5
[16] = Stability in SGF assessed as compound remaining measured upto 6 hrs by RP-UHPLC analysis; assay type: ADME; conditions: simulated gastric fluid (SGF), read-out: Stability
[17] = Stability in SIF assessed as compound remaining measured upto 6 hrs by RP-UHPLC analysis; assay type: ADME; conditions: simulated intestinal fluid (SIF), read-out: Stability
[18] = Stability in SPF assessed as compound remaining measured upto 6 hrs by RP-UHPLC analysis; assay type: physicochemical; conditions: read-out: Stability
[19] = Stability in BALB/c mouse plasma assessed as compound remaining measured upto 6 hrs by RP-UHPLC analysis; assay type: ADME, cell-free; conditions: read-out: Stability
[20] = Cmax in BALB/c mouse at 5 mg/kg, po measured for 0.83 to 24 hrs by LC-MS/MS analysis; assay type: ADME, organism-based; set-up: time 0.83-24 hrs, dose 5 mg/kg, route po; conditions: in vivo
[21] = Tmax in BALB/c mouse at 5 mg/kg, po measured for 0.83 to 24 hrs by LC-MS/MS analysis; assay type: ADME, organism-based; conditions: in vivo, time 0.83-24 hrs
[22] = AUC (0 to infinity) in BALB/c mouse at 5 mg/kg, po measured for 0.83 to 24 hrs by LC-MS/MS analysis; assay type: ADME, organism-based; set-up: time upper 24 hrs, dose 5 mg/kg, time lower 0.83 hrs, route po; conditions: in vivo
[23] = Half life in BALB/c mouse at 5 mg/kg, po measured for 0.83 to 24 hrs by LC-MS/MS analysis; assay type: ADME, organism-based; conditions: in vivo, time 0.83-24 hrs
[24] = Clearance in BALB/c mouse at 5 mg/kg, po measured for 0.83 to 24 hrs by LC-MS/MS analysis; assay type: ADME, organism-based; conditions: in vivo, time 0.83-24 hrs
[25] = Volume of distribution in BALB/c mouse at 5 mg/kg, po measured for 0.83 to 24 hrs by LC-MS/MS analysis; assay type: ADME, organism-based; conditions: in vivo, time 0.83-24 hrs
[26] = MRT in BALB/c mouse at 5 mg/kg, po measured for 0.83 to 24 hrs by LC-MS/MS analysis; assay type: ADME, organism-based; conditions: in vivo, time 0.83-24 hrs
Mus musculus [27] = assay: Induction of osteogenesis in BALB/c mouse model of drill hole defect at femur mid-diaphysis assessed as increase in fracture healing at 1 to 10 mg/kg, po for 12 days by micro-CT analysis; assay type: functional, organism-based; conditions: dose 1-10 mg/kg, time 12.0 day
Method in brief: (§6)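 Female BALB/c mice, 8–9 weeks, given a drill-hole defect at femur mid-diaphysis under intraperitoneal ketamine (45 mg kg⁻¹)/xylazine (5 mg kg⁻¹); ten per group. Oral dosing at 1, 5 or 10 mg kg⁻¹ began the day after injury for 12 days; PTH 20 μg kg⁻¹ per day as reference. Defect region scanned by μCT for BV/TV, Tb.Th and Tb.N.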

Mus musculus [28] = assay: Induction of osteogenesis in BALB/c mouse model of drill hole defect at femur mid-diaphysis assessed as increase in callus formation at 1 to 10 mg/kg, po for 12 days by micro-CT analysis; assay type: functional, organism-based; conditions: dose 1-10 mg/kg, time 12.0 day; method in brief: as §6
Mus musculus [29] = assay: Induction of osteogenesis in BALB/c mouse model of drill hole defect at femur mid-diaphysis assessed as increase in bone volume/tissue volume fraction at 5 to 10 mg/kg, po for 12 days by micro-CT analysis; assay type: functional, organism-based; conditions: dose 5-10 mg/kg, time 12.0 day; method in brief: as §6
Mus musculus [30] = assay: Induction of osteogenesis in BALB/c mouse model of drill hole defect at femur mid-diaphysis assessed as increase in trabecular thickness at 5 to 10 mg/kg, po for 12 days by micro-CT analysis; assay type: functional, organism-based; conditions: dose 5-10 mg/kg, time 12.0 day; method in brief: as §6
Mus musculus [31] = assay: Induction of osteogenesis in BALB/c mouse model of drill hole defect at femur mid-diaphysis assessed as increase in trabecular number at 5 mg/kg, po for 12 days by micro-CT analysis; assay type: functional, organism-based; conditions: time 12.0 day; method in brief: as §6
Mus musculus [32] = assay: Induction of osteogenesis in BALB/c mouse model of drill hole defect at femur mid-diaphysis assessed as increase in calcein binding at fracture site at 5 mg/kg, po for 12 days by confocal microscopy; assay type: functional, organism-based; conditions: time 12.0 day
Method in brief: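 Femur drill-hole model in female BALB/c mice, oral dosing 1–10 mg kg⁻¹ for 12 days from the day after injury. Calcein 20 mg kg⁻¹ in saline given i.p. 24 h before autopsy; undecalcified drill-hole region embedded in acrylic, 50 μm sections cut, and calcein intensity at the fracture site quantified.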

Mus musculus [33] = assay: Induction of osteogenesis in BALB/c mouse model of drill hole defect at femur mid-diaphysis assessed as increase in RUNX2 mRNA level at 5 to 10 mg/kg, po for 12 days by qPCR analysis; assay type: functional, organism-based; conditions: dose 5-10 mg/kg, time 12.0 day
Mus musculus [34] = assay: Induction of osteogenesis in BALB/c mouse model of drill hole defect at femur mid-diaphysis assessed as increase in BMP2 mRNA level at 5 to 10 mg/kg, po for 12 days by qPCR analysis; assay type: functional, organism-based; conditions: dose 5-10 mg/kg, time 12.0 day
Mus musculus [35] = assay: Induction of osteogenesis in BALB/c mouse model of drill hole defect at femur mid-diaphysis assessed as increase in type-1 col mRNA level at 5 to 10 mg/kg, po for 12 days by qPCR analysis; assay type: functional, organism-based; conditions: dose 5-10 mg/kg, time 12.0 day
Mus musculus [36] = assay: Induction of osteogenesis in BALB/c mouse model of drill hole defect at femur mid-diaphysis assessed as increase in extracellular matrix deposition at 1 to 10 mg/kg, po for 12 days by H and E staining based analysis; assay type: functional, organism-based; conditions: dose 1-10 mg/kg, time 12.0 day
Method in brief: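 Drill-hole femur defect, female BALB/c mice, oral dosing 1–10 mg kg⁻¹ for 12 days. Injury-site tissue fixed 48 h in 4% paraformaldehyde, 48 h in 70% isopropanol, decalcified, paraffin-embedded; 5 μm transverse sections stained with H&E and imaged by bright-field microscopy.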

Calvarial osteoblast [37] = assay: Induction of cell proliferation of BALB/c mouse calvarial osteoblast cells at 10 nM incubated for 48 hrs by MTT assay relative to control

CCCCCC(=O)Nc1nc(-c2ccc(Br)cc2)cc(-c2cc(OC)c(OC)cc2OC)n1
Activity (Calvarial osteoblast [1]): Active
Activity (Calvarial osteoblast [2]): Non-Toxic
Activity (Calvarial osteoblast [3]): ~22%
Activity (Calvarial osteoblast [4]): ~25%
Activity [5]: ~25%
Activity [6]: ~24%

COc1cc(OC)c(-c2cc(-c3ccc(Br)cc3)nc(N)n2)cc1OC
Activity (Calvarial osteoblast [7]): Active
Activity (Calvarial osteoblast [2]): Non-Toxic
Activity (Calvarial osteoblast [4]): ~30%
Activity [5]: ~23%

CCCCCC(=O)Nc1nc(-c2ccc(Br)cc2)c(Br)c(-c2cc(OC)c(OC)cc2OC)n1
Activity (Calvarial osteoblast [8]): Active
Activity (Calvarial osteoblast [2]): Non-Toxic
Activity (Calvarial osteoblast [3]): ~32%
Activity (Calvarial osteoblast [4]): ~31%
Activity [5]: ~39%
Activity [6]: ~40%
Activity (Calvarial osteoblast [9]): Active
Activity (Calvarial osteoblast [10]): Active
Activity (Calvarial osteoblast [11]): Active
Activity (Calvarial osteoblast [12]): Active
Activity (Calvarial osteoblast [13]): Active
Activity (Calvarial osteoblast [14]): Active
Activity (Calvarial osteoblast [15]): Active
remaining at 6 h [16]: > 50%
remaining at 6 h [17]: > 50%
remaining at 6 h [18]: > 85%
remaining at 6 h [19]: > 85%
Cmax [20]: 0.83 ng/mL
Tmax [21]: 49.8 min
AUC [22]: 6.18006 ng·h/mL
half-life [23]: 747 min
CL [24]: 117.84 L/h/kg
Vd [25]: 2113.99 L/kg
MRT [26]: 18.1 h
Activity (Mus musculus [27]): Active
Activity (Mus musculus [28]): Active
Activity (Mus musculus [29]): Active
Activity (Mus musculus [30]): Active
Activity (Mus musculus [31]): Active
Activity (Mus musculus [32]): Active
Activity (Mus musculus [33]): Active
Activity (Mus musculus [34]): Active
Activity (Mus musculus [35]): Active
Activity (Mus musculus [36]): Active
Activity (Calvarial osteoblast [37]): ~23%
